M4 antag = antagonists of human muscarinic M4 receptor (CHRM4); AID 624125; CHO-hM4 cells, ACh EC80, Fluo-8 calcium fluorescence; P08173; 0.73% of 360,000 active; inhibition, % at 3 µM;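 active means inhibition above its plate's cutoff, the mean inhibition of sample wells plus 3 SD, cut at about 27% in these data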;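 further: 0% = acetylcholine EC80 with DMSO and 100% = DMSO without agonist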
Target sequence (P08173 whole entry, looked up): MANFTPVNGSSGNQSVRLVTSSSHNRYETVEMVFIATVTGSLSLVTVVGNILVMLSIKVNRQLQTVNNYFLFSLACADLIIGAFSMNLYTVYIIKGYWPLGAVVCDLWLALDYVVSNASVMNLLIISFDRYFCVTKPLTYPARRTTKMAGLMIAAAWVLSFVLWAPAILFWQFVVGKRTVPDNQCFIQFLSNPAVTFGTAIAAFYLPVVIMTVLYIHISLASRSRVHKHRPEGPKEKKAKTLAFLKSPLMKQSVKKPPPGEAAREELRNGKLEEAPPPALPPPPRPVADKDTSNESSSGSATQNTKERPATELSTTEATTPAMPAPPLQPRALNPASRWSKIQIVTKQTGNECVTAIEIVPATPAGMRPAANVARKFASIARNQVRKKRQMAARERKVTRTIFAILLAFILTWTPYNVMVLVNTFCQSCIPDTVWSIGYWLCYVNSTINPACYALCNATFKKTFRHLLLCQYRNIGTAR
M5 ag = CHRM5 agonism in calcium assay. CHO-K1 hM5 cells, Fluo-8 calcium fluorescence; 0% DMSO wells, 100% maximal acetylcholine response. activation, % at 3 µM. 0.19% of 360,000 active. AID 624037;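 active means activation above the run's mean over test compounds plus 3 SD, cut at about 23% in these data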;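 further: signal is peak over basal fluorescence ratio across the kinetic read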
M5 antag = antagonists of human muscarinic M5 receptor (CHRM5); 0.59% of 360,000 active; AID 624040; P08912; CHO-hM5 cells, Fluo-8 calcium fluorescence, ACh EC80; inhibition, % at 3 µM;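 active means inhibition above a per-plate cutoff, the mean of that plate's test compounds plus 3 SD, cut at about 27% in these data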;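 further: 0% = acetylcholine EC80 with DMSO and 100% = DMSO without agonist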
M4 ag = agonists of human muscarinic M4 receptor (CHRM4) | P08173 | CHO-K1 hM4/Gqi5, Fluo-8 calcium fluorescence; vehicle 0%, full acetylcholine response 100% | activation, % at 3 µM | 0.14% of 360,000 active;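 active means activation above the run mean over all test wells plus 3 SD, cut at about 32% in these data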;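 further: peak over basal fluorescence ratio per well then scaled between controls; 0% = DMSO wells and 100% = acetylcholine at EC100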
M4 PAM = potentiates acetylcholine response at human M4 receptor; P08173; CHO-K1 hM4/Gqi5, Fluo-8 calcium fluorescence, ACh EC20; 0% = ACh EC20, 100% = maximal ACh; activation, % at 3 µM; 0.4% of 360,000 active; AID 624126;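 active means activation above its plate's cutoff, the mean activation of sample wells plus 3 SD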
CHRM5 PAM = potentiates acetylcholine response at human M5 receptor; 0.3% of 360,000 active; activation, % at 3 µM; P08912; AID 624038; CHO-K1 hM5, Fluo-8 calcium, ACh EC20 PAM; 0% = ACh EC20, 100% = ACh EC100;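 active means activation above the run cutoff, the mean activation of all test compounds plus 3 SD, cut at about 18% in these data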
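Replicates: One well per compound, no replicates | System: Human M5 receptor in CHO-K1 cells | Benchmarks: Low control EC20 acetylcholine (0%), high control EC100 acetylcholine (100%) | Probe or stimulus: Acetylcholine, EC20 level | Times: Fluo-8 loading 80 min at 37 °C plus 30 min room temperature | Signal: Intracellular calcium via Fluo-8 fluorescence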
Starred values were filed as active, the others as inactive. The list is not random: actives were taken first. Their share in the collection is about 1.8%.

Results for C=CC(C)(O)CCCC(C)CCCC(C)CCCC(C)C (configuration not stated) ?
M4 antag: -0.2; M5 ag: 1.9; M5 antag: 0.7; M4 ag: 1.4; M4 PAM: 2.7; CHRM5 PAM: 2.5

How did O=C(Cc1ccccc1)NN=Cc1ccccc1 do in these assays?
M4 antag: -7.2; M5 ag: -0.1; M5 antag: 4.0; M4 ag: 0.8; M4 PAM: 9.3; CHRM5 PAM: -0.9

What do the screens show for `O=[N+]([O-])c1ccc(S(=O)(=O)Nc2ccncc2)cc1`?
M4 antag: 2.3; M5 ag: -0.8; M5 antag: 2.1; M4 ag: 1.4; M4 PAM: 0.2; CHRM5 PAM: 4.1

How did O=C(CCSc1ccccn1)c1ccccc1 do in these assays?
M4 antag: 8.3; M5 ag: -10.8; M5 antag: 28.0*; M4 ag: 0.9; M4 PAM: -0.7; CHRM5 PAM: -16.1

How did COCCN(C(=O)CN1CCN(S(=O)(=O)c2ccc(F)cc2)CC1)c1c(N)n(Cc2ccccc2)c(=O)[nH]c1=O do in these assays?
M4 antag: -1.8; M5 ag: -4.5; M5 antag: -5.5; M4 ag: 0.9; M4 PAM: -2.4; CHRM5 PAM: 1.4

Results for Cc1nc2ccc(NC(=O)c3ccc([N+](=O)[O-])cc3)cc2[nH]1 ?
M4 antag: -1.0; M5 ag: -4.6; M5 antag: -0.6; M4 ag: 1.2; M4 PAM: 1.4; CHRM5 PAM: -2.8

Results for Cc1sc2nc(CN3CCOCC3)nc(N3CCC(C(N)=O)CC3)c2c1C ?
M4 antag: 1.6; M5 ag: 1.1; M5 antag: 3.9; M4 ag: 4.3; M4 PAM: 20.9*; CHRM5 PAM: -14.2

How did c1ccc(CNc2nc(NCc3cccs3)nc3ccsc23)cc1 do in these assays?
M4 antag: 15.6; M5 ag: 14.3; M5 antag: 41.6*; M4 ag: 39.5*; M4 PAM: -13.8; CHRM5 PAM: -21.9

What do the screens show for `CCN(CC)CCN(C(=O)c1ccc2c(c1)OCCO2)c1nc2cc(C)cc(C)c2s1`?
M4 antag: -11.7; M5 ag: -7.8; M5 antag: 1.4; M4 ag: 2.7; M4 PAM: 17.7*; CHRM5 PAM: -1.5

What do the screens show for `Cc1ccccc1C(=O)N1CCC[C@@H]1C(=O)N1CCC[C@H]1C(=O)NCc1ccncc1`?
M4 antag: 9.1; M5 ag: 2.1; M5 antag: 2.5; M4 ag: 0.1; M4 PAM: -3.1; CHRM5 PAM: -1.8

How did Cc1ccc(S(=O)(=O)NC(C)C(=O)OCC(=O)Nc2sccc2C(N)=O)cc1 (configuration not stated) do in these assays?
M4 antag: 2.4; M5 ag: 0.4; M5 antag: 3.2; M4 ag: 0.8; M4 PAM: -3.2; CHRM5 PAM: -1.9

What do the screens show for `CC(=O)N1CCN(Cc2nc3cc(NC(=O)c4ccccc4)ccc3n2C)CC1`?
M4 antag: -3.3; M5 ag: -2.3; M5 antag: 5.7; M4 ag: 0.8; M4 PAM: 5.5; CHRM5 PAM: 0.2

How did COc1ccc([C@@H]2CC=C(C(=O)O)[C@H](c3ccc(F)cc3)N2S(=O)(=O)c2ccccc2C)cc1 do in these assays?
M4 antag: -0.4; M5 ag: -0.6; M5 antag: 0.7; M4 ag: 2.9; M4 PAM: 3.2; CHRM5 PAM: 9.0

What do the screens show for `CCN(CC)C(=O)c1oc2ccc(S(=O)(=O)N3CC(C)CC(C)C3)cc2c1C` (configuration not stated)?
M4 antag: 3.9; M5 ag: -1.8; M5 antag: 30.1*; M4 ag: 11.3; M4 PAM: -5.8; CHRM5 PAM: -12.3

Results for O=C(OCCN1C(=O)c2ccccc2C1=O)c1ccco1 ?
M4 antag: -8.7; M5 ag: -7.6; M5 antag: -7.0; M4 ag: 1.5; M4 PAM: -0.7; CHRM5 PAM: 18.9*

Results for Cc1nc2sccn2c(=O)c1S(=O)(=O)NCC1CCN(Cc2ccccc2Cl)CC1 ?
M4 antag: 34.3*; M5 ag: -9.9; M5 antag: 6.8; M4 ag: 0.4; M4 PAM: -21.8; CHRM5 PAM: -9.6

Results for CCc1nc(SCc2ccc(Cl)cc2)n[nH]1 ?
M4 antag: 1.3; M5 ag: -1.1; M5 antag: -17.0; M4 ag: 0.3; M4 PAM: -1.7; CHRM5 PAM: 8.1

Results for C=CCn1c(SCC2CCCCO2)nc2sc(CC)cc2c1=O (configuration not stated) ?
M4 antag: -11.2; M5 ag: -1.0; M5 antag: 11.7; M4 ag: 0.9; M4 PAM: -12.3; CHRM5 PAM: -5.8

What do the screens show for `Cn1c(=O)c(NCCc2ccccc2)c2c3c(cccc31)C(=O)c1ccccc1-2`?
M4 antag: 75.8*; M5 ag: 92.9*; M5 antag: 74.3*; M4 ag: 150.8*; M4 PAM: -23.5; CHRM5 PAM: -26.3

How did COc1ccccc1NC(=O)NCCN1CCN(c2cccc(Cl)c2)CC1 do in these assays?
M4 antag: 2.6; M5 ag: -6.8; M5 antag: 3.1; M4 ag: 1.9; M4 PAM: -14.9; CHRM5 PAM: -7.2

How did CC1C(=O)C(C)C(c2cccc(Br)c2)NC1c1cccc(Br)c1 (configuration not stated) do in these assays?
M4 antag: 7.9; M5 ag: -0.4; M5 antag: 1.6; M4 ag: -1.1; M4 PAM: -8.4; CHRM5 PAM: -1.2

What do the screens show for `CN(CCCN1CCCCC1)C(=O)c1cc(COc2ccc(F)cc2F)on1`?
M4 antag: 35.8*; M5 ag: -8.3; M5 antag: 16.2; M4 ag: 0.2; M4 PAM: -15.3; CHRM5 PAM: -5.1

Results for CN(C)CCOc1ccc(-c2c(-c3ccccc3)sc3ccccc23)cc1 ?
M4 antag: 28.2*; M5 ag: -4.1; M5 antag: 4.8; M4 ag: 4.3; M4 PAM: 0.1; CHRM5 PAM: 4.7

What do the screens show for `CC(C)(C)OC(=O)C[C@@H]1C/C=C\C[C@H](CC(=O)N[C@@H](CO)Cc2ccccc2)C(=O)N[C@H](C(C)(C)C)COC1=O`?
M4 antag: 1.3; M5 ag: -1.2; M5 antag: 10.1; M4 ag: 0.5; M4 PAM: -1.7; CHRM5 PAM: -2.5

What do the screens show for `CC(C)Nc1nc(NCCN2CCNC2=O)c2sccc2n1`?
M4 antag: -9.3; M5 ag: -0.6; M5 antag: 7.5; M4 ag: 0.7; M4 PAM: 9.3; CHRM5 PAM: -4.2

What do the screens show for `CCCCN(C(=O)C1CCCC1)c1c(N)n(CC(C)C)c(=O)[nH]c1=O`?
M4 antag: -19.8; M5 ag: 4.2; M5 antag: -10.1; M4 ag: 1.1; M4 PAM: 27.3*; CHRM5 PAM: 6.0

Compound activity as filed in PubChem.
